Assay results: ChEMBL document CHEMBL1123998, “Radioiodinated benzodiazepines: agents for mapping glial tumors” (J Med Chem, 1988)

Assays:
[1] = molecular target: GABA-A receptor; anion channel; assay: Binding affinity for GABA-A benzodiazepine receptor of rat brain
Procedure, shortened: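 Frozen rat brain (central receptor) and kidney (peripheral site) sections, 20 μm, were prewashed 3 × 5 min in 50 mM Tris pH 7.4 at 0 °C. They were incubated 90 min with 5 nM [³H]flunitrazepam plus graded competitor, with 1 μM PK 11195 defining nonspecific binding. Film autoradiography (10 days, ¹⁴C standards) was read by densitometry. Ki = IC50/(1+[L]/Kd), Kd 40 nM; N = 3.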

Translocator protein = Translocator protein (Rattus norvegicus, UniProt P16257); assay: Binding affinity for peripheral benzodiazepine receptor of rat kidney
[2] = molecular target: Translocator protein (Rattus norvegicus) (UniProt P16257); assay: Reduced radioligand binding following 30 min intravenous 10 mg/kg PK11195 in adrenal tissue; assay type: functional, organism-based; set-up: dose 10 mg/kg; conditions: at 10 mg/kg
Rattus norvegicus [3] = species on record: Rattus norvegicus; assay: Radioligand binding in heart tissue after 24 hr r; assay type: functional
Procedure, shortened: (§1)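 Male Sprague-Dawley rats (160–265 g) under light ether received 16–19 μCi ¹²⁵I-ligand in 0.20–0.25 mL 15:85 EtOH/PBS pH 6.0 via the femoral vein. They were decapitated at 5 min, 30 min, 2, 6 or 24 h, and tissues were weighed and gamma-counted. Results are % injected dose/g wet tissue, normalized to a 200-g rat; N = 5 per time point.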

Rattus norvegicus [4] = species on record: Rattus norvegicus; assay: Radioligand binding in kidney tissue after 24 hr r; assay type: functional; procedure, shortened: as §1
Rattus norvegicus [5] = species on record: Rattus norvegicus; assay: Radioligand binding in adrenal tissue after 2 hr; assay type: functional; procedure, shortened: as §1
Rattus norvegicus [6] = species on record: Rattus norvegicus; assay: Radioligand binding in blood after 2 hr; assay type: functional; procedure, shortened: as §1
Rattus norvegicus [7] = species on record: Rattus norvegicus; assay: Radioligand binding in brain tissue after 2 hr; assay type: functional; procedure, shortened: as §1
Rattus norvegicus [8] = species on record: Rattus norvegicus; assay: Radioligand binding in heart tissue after 2 hr; assay type: functional; procedure, shortened: as §1
Rattus norvegicus [9] = species on record: Rattus norvegicus; assay: Radioligand binding in kidney tissue after 2 hr; assay type: functional; procedure, shortened: as §1
Rattus norvegicus [10] = species on record: Rattus norvegicus; assay: Radioligand binding in thyroid tissue after 2 hr; assay type: functional, Thyroid gland; procedure, shortened: as §1
Rattus norvegicus [11] = species on record: Rattus norvegicus; assay: Radioligand binding in thyroid tissue after 2 hr in rats given oral KI solution; assay type: functional, Thyroid gland
Rattus norvegicus [12] = species on record: Rattus norvegicus; assay: Radioligand binding in adrenal tissue after 24 hr r; assay type: functional; procedure, shortened: as §1
Rattus norvegicus [13] = species on record: Rattus norvegicus; assay: Radioligand binding in blood after 24 hr r; assay type: functional; procedure, shortened: as §1
Rattus norvegicus [14] = species on record: Rattus norvegicus; assay: (§2) Radioligand binding in brain tissue after 24 hr r; assay type: functional; procedure, shortened: as §1
Rattus norvegicus [15] = species on record: Rattus norvegicus; assay: as §2; assay type: functional; procedure, shortened: as §1; remark: listed apart in the source
Rattus norvegicus [16] = species on record: Rattus norvegicus; assay: Radioligand binding in heart tissue after 6 hr; assay type: functional; procedure, shortened: as §1
Rattus norvegicus [17] = species on record: Rattus norvegicus; assay: Radioligand binding in kidney tissue after 6 hr; assay type: functional; procedure, shortened: as §1
Rattus norvegicus [18] = species on record: Rattus norvegicus; assay: Radioligand binding in thyroid tissue after 6 hr; assay type: functional, Thyroid gland; procedure, shortened: as §1
Rattus norvegicus [19] = species on record: Rattus norvegicus; assay: Radioligand binding in thyroid tissue after 24 hr r; assay type: functional, Thyroid gland; procedure, shortened: as §1
Rattus norvegicus [20] = species on record: Rattus norvegicus; assay: Radioligand binding in adrenal gland after 30 min; assay type: functional; procedure, shortened: as §1
Rattus norvegicus [21] = species on record: Rattus norvegicus; assay: Radioligand binding in blood after 30 min; assay type: functional; procedure, shortened: as §1
Rattus norvegicus [22] = species on record: Rattus norvegicus; assay: Radioligand binding in brain tissue after 30 min; assay type: functional; procedure, shortened: as §1
Rattus norvegicus [23] = species on record: Rattus norvegicus; assay: Radioligand binding in heart tissue after 30 min; assay type: functional; procedure, shortened: as §1
Rattus norvegicus [24] = species on record: Rattus norvegicus; assay: Radioligand binding in kidney tissue after 30 min; assay type: functional; procedure, shortened: as §1
Rattus norvegicus [25] = species on record: Rattus norvegicus; assay: Radioligand binding in thyroid tissue after 30 min; assay type: functional, Thyroid gland; procedure, shortened: as §1
Rattus norvegicus [26] = species on record: Rattus norvegicus; assay: Radioligand binding in adrenal gland after 5 min; assay type: functional; procedure, shortened: as §1
Rattus norvegicus [27] = species on record: Rattus norvegicus; assay: Radioligand binding in blood after 5 min; assay type: functional; procedure, shortened: as §1
Rattus norvegicus [28] = species on record: Rattus norvegicus; assay: Radioligand binding in brain tissue after 5 min; assay type: functional; procedure, shortened: as §1
Rattus norvegicus [29] = species on record: Rattus norvegicus; assay: Radioligand binding in heart tissue after 5 min; assay type: functional; procedure, shortened: as §1
Rattus norvegicus [30] = species on record: Rattus norvegicus; assay: Radioligand binding in kidney tissue after 5 min; assay type: functional; procedure, shortened: as §1
Rattus norvegicus [31] = species on record: Rattus norvegicus; assay: Radioligand binding in thyroid tissue after 5 min; assay type: functional, Thyroid gland; procedure, shortened: as §1
Rattus norvegicus [32] = species on record: Rattus norvegicus; assay: Radioligand binding in adrenal tissue after 6 hr; assay type: functional; procedure, shortened: as §1
Rattus norvegicus [33] = species on record: Rattus norvegicus; assay: Radioligand binding in blood after 6 hr; assay type: functional; procedure, shortened: as §1
[34] = molecular target: Translocator protein (Rattus norvegicus) (UniProt P16257); assay: Reduced radioligand binding following 30 min intravenous 10 mg/kg PK11195 in adrenal gland; assay type: functional, organism-based; set-up: dose 10 mg/kg
[35] = molecular target: Translocator protein (Rattus norvegicus) (UniProt P16257); assay: Reduced radioligand binding following 30 min intravenous 10 mg/kg PK11195 in brain tissue; assay type: functional, organism-based; set-up: dose 10 mg/kg
[36] = molecular target: Translocator protein (Rattus norvegicus) (UniProt P16257); assay: Reduced radioligand binding following 30 min intravenous 10 mg/kg PK11195 in heart tissue; assay type: functional, organism-based; set-up: dose 10 mg/kg
[37] = molecular target: Translocator protein (Rattus norvegicus) (UniProt P16257); assay: Reduced radioligand binding following 30 min intravenous 10 mg/kg PK11195 in kidney tissue; assay type: functional, organism-based; set-up: dose 10 mg/kg
[38] = molecular target: Translocator protein (Rattus norvegicus) (UniProt P16257); assay: Reduced radioligand binding following 30 min intravenous 10 mg/kg PK11195 in lung tissue; assay type: functional, organism-based; set-up: dose 10 mg/kg
[39] = molecular target: Translocator protein (Rattus norvegicus) (UniProt P16257); assay: Reduced radioligand binding following 30 min intravenous 10 mg/kg PK11195 in submaxillary gland; assay type: functional, organism-based; set-up: dose 10 mg/kg
[40] = molecular target: Translocator protein (Rattus norvegicus) (UniProt P16257); assay: Reduced radioligand binding following 30 min intravenous 10 mg/kg PK11195 in blood; assay type: functional, organism-based; set-up: dose 10 mg/kg

Chain of Translocator protein (Rattus norvegicus) (P16257 whole entry, looked up): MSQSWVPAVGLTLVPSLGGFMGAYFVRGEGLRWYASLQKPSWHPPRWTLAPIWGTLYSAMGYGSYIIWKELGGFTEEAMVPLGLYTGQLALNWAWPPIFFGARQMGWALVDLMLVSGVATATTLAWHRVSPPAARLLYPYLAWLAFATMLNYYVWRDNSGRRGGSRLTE
Chain of Translocator protein (P16257 whole entry, looked up): as above

## CN1C(=O)CN=C(c2ccc(I)cc2)c2cc(Cl)ccc21
[1]
  Ki: > 1000 nM
Translocator protein
  Ki: 13.6 nM
[2]
  Change: -75%
Rattus norvegicus [3]
  Activity: 0.02
Rattus norvegicus [4]
  Activity: 0.03
Rattus norvegicus [5]
  Activity: 2.38
Rattus norvegicus [6]
  Activity: 0.1
Rattus norvegicus [7]
  Activity: 0.35
Rattus norvegicus [8]
  Activity: 0.5
Rattus norvegicus [9]
  Activity: 0.51
Rattus norvegicus [10]
  Activity: 4.26
Rattus norvegicus [11]
  Activity: 0.49
Rattus norvegicus [12]
  Activity: 0.05
Rattus norvegicus [13]
  Activity: 0.01
Rattus norvegicus [14]
  Activity: 0.01
Rattus norvegicus [15]
  Activity: 0.14
Rattus norvegicus [16]
  Activity: 0.19
Rattus norvegicus [17]
  Activity: 0.21
Rattus norvegicus [18]
  Activity: 11.85
Rattus norvegicus [19]
  Activity: 10.85
Rattus norvegicus [20]
  Activity: 7.85
Rattus norvegicus [21]
  Activity: 0.11
Rattus norvegicus [22]
  Activity: 0.6
Rattus norvegicus [23]
  Activity: 1.13
Rattus norvegicus [24]
  Activity: 1.05
Rattus norvegicus [25]
  Activity: 2.25
Rattus norvegicus [26]
  Activity: 7.1
Rattus norvegicus [27]
  Activity: 0.22
Rattus norvegicus [28]
  Activity: 1
Rattus norvegicus [29]
  Activity: 2.18
Rattus norvegicus [30]
  Activity: 1.78
Rattus norvegicus [31]
  Activity: 3.27
Rattus norvegicus [32]
  Activity: 0.6
Rattus norvegicus [33]
  Activity: 0.05
[34]
  Distribution: 1.74
[35]
  Distribution: 0.69
[36]
  Distribution: 0.76
[36]; at 10 mg/kg
  Change: -34%
[37]
  Distribution: 0.74
[37]; at 10 mg/kg
  Change: -35%
[38]
  Distribution: 0.58
[38]; at 10 mg/kg
  Change: -46%
[39]
  Distribution: 0.74
[39]; at 10 mg/kg
  Change: -49%
[40]
  Distribution: 0.16

## CN1C(=O)CN=C(c2ccc(Cl)cc2)c2cc(I)ccc21
[1]
  Ki: > 1000 nM
Translocator protein
  Ki: 13.3 nM
Rattus norvegicus [3]
  Activity: 0.25
Rattus norvegicus [4]
  Activity: 0.25
Rattus norvegicus [5]
  Activity: 1.84
Rattus norvegicus [6]
  Activity: 0.12
Rattus norvegicus [7]
  Activity: 0.41
Rattus norvegicus [8]
  Activity: 0.63
Rattus norvegicus [9]
  Activity: 0.58
Rattus norvegicus [10]
  Activity: 5.57
Rattus norvegicus [12]
  Activity: 0.42
Rattus norvegicus [13]
  Activity: 0.05
Rattus norvegicus [14]
  Activity: 0.21
Rattus norvegicus [15]
  Activity: 0.46
Rattus norvegicus [16]
  Activity: 0.57
Rattus norvegicus [17]
  Activity: 0.59
Rattus norvegicus [18]
  Activity: 17.28
Rattus norvegicus [19]
  Activity: 17.2
Rattus norvegicus [20]
  Activity: 3.63
Rattus norvegicus [21]
  Activity: 0.15
Rattus norvegicus [22]
  Activity: 0.46
Rattus norvegicus [23]
  Activity: 0.77
Rattus norvegicus [24]
  Activity: 0.74
Rattus norvegicus [25]
  Activity: 4.42
Rattus norvegicus [26]
  Activity: 4.85
Rattus norvegicus [27]
  Activity: 0.2
Rattus norvegicus [28]
  Activity: 0.75
Rattus norvegicus [29]
  Activity: 1.15
Rattus norvegicus [30]
  Activity: 1.1
Rattus norvegicus [31]
  Activity: 1.5
Rattus norvegicus [32]
  Activity: 1.3
Rattus norvegicus [33]
  Activity: 0.12

## CN1C(=O)CN=C(c2ccc(Cl)cc2)c2cc(Cl)ccc21 [RO-54864]
[1]
  Ki: > 1000 nM
